Tested on: U2OS
Test: Multiplex assay against U2OS
Type: toxicity, cell-based
Conditions: human
Method in brief: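 Hoechst33342, BioTracker Green Microtubule Cytoskeleton Dye, MitoTracker Red and Annexin V Alexa Fluor 680 were added to live cells at seeding, and imaging on a CQ1 microscope at 37°C and 5% CO2 followed compound addition. Gating by CellPathfinder machine learning separated cells into Hoechst high-intensity objects or normal cells, then normal cells into healthy, pyknosed or fragmented nuclei, then pyknosed cells into mitotic or apoptotic. Per cents of healthy-nucleus cells are reported for the tubulin, mitochondrial-mass and membrane-permeability phenotypes.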

[1] = 12 h, 1 µM, compound concentration 1 uM, replicate 1
[2] = 12 h, 1 µM, compound concentration 1 uM, replicate 2
[3] = 12 h, 10 µM, compound concentration 10 uM, replicate 1
[4] = 12 h, 10 µM, compound concentration 10 uM, replicate 2
[5] = 24 h, 1 µM, compound concentration 1 uM, replicate 1
[6] = 24 h, 1 µM, compound concentration 1 uM, replicate 2
[7] = 24 h, 10 µM, compound concentration 10 uM, replicate 1
[8] = 24 h, 10 µM, compound concentration 10 uM, replicate 2
[9] = 12 h, 0 µM, compound concentration 0 uM, replicate 1
[10] = 12 h, 0 µM, compound concentration 0 uM, replicate 2
[11] = 24 h, 0 µM, compound concentration 0 uM, replicate 1
[12] = 24 h, 0 µM, compound concentration 0 uM, replicate 2

Q: What does the source list for `CCN1CCN(c2ccc(Nc3cc(N(C)C(=O)Nc4c(Cl)c(OC)cc(OC)c4Cl)ncn3)cc2)CC1` [INFIGRATINIB]?
A: Population Apoptotic (%) [1]: 33%; Population Fragmented Nuclei (%) [1]: 15%; Population Healthy Nuclei (%) [1]: 60%; Population Hoechst High Intensity Objects (%) [1]: 4%; Population Membrane Permeable-Phenotype (%) [1]: 20%; Population Mitochondria Different-Phenotype (%) [1]: 38%; Population Mitotic Cells (%) [1]: 66%; Population Normal (%) [1]: 95%; Population Pyknosed Nuclei (%) [1]: 24%; Population Tubulin-Different-Phenotype (%) [1]: 71%; Total Cell Count [1]: 142; Population Apoptotic (%) [2]: 40%; Population Fragmented Nuclei (%) [2]: 26%; Population Healthy Nuclei (%) [2]: 51%; Population Hoechst High Intensity Objects (%) [2]: 10%; Population Membrane Permeable-Phenotype (%) [2]: 21%; Population Mitochondria Different-Phenotype (%) [2]: 55%; Population Mitotic Cells (%) [2]: 59%; Population Normal (%) [2]: 89%; Population Pyknosed Nuclei (%) [2]: 21%; Population Tubulin-Different-Phenotype (%) [2]: 55%; Total Cell Count [2]: 127; Population Apoptotic (%) [3]: 50%; Population Fragmented Nuclei (%) [3]: 4%; Population Healthy Nuclei (%) [3]: 87%; Population Hoechst High Intensity Objects (%) [3]: 6%; Population Membrane Permeable-Phenotype (%) [3]: 11%; Population Mitochondria Different-Phenotype (%) [3]: 17%; Population Mitotic Cells (%) [3]: 50%; Population Normal (%) [3]: 93%; Population Pyknosed Nuclei (%) [3]: 7%; Population Tubulin-Different-Phenotype (%) [3]: 18%; Total Cell Count [3]: 198; Population Apoptotic (%) [4]: 16%; Population Fragmented Nuclei (%) [4]: 7%; Population Hoechst High Intensity Objects (%) [4]: 13%; Population Mitochondria Different-Phenotype (%) [4]: 18%; Population Mitotic Cells (%) [4]: 83%; Population Normal (%) [4]: 86%; Population Pyknosed Nuclei (%) [4]: 5%; Population Tubulin-Different-Phenotype (%) [4]: 13%; Total Cell Count [4]: 86; Population Apoptotic (%) [5]: 49%; Population Fragmented Nuclei (%) [5]: 16%; Population Healthy Nuclei (%) [5]: 44%; Population Hoechst High Intensity Objects (%) [5]: 8%; Population Membrane Permeable-Phenotype (%) [5]: 30%; Population Mitochondria Different-Phenotype (%) [5]: 63%; Population Mitotic Cells (%) [5]: 50%; Population Normal (%) [5]: 91%; Population Pyknosed Nuclei (%) [5]: 38%; Population Tubulin-Different-Phenotype (%) [5]: 81%; Total Cell Count [5]: 192; Population Apoptotic (%) [6]: 70%; Population Fragmented Nuclei (%) [6]: 30%; Population Healthy Nuclei (%) [6]: 39%; Population Hoechst High Intensity Objects (%) [6]: 14%; Population Membrane Permeable-Phenotype (%) [6]: 19%; Population Mitochondria Different-Phenotype (%) [6]: 78%; Population Mitotic Cells (%) [6]: 29%; Population Normal (%) [6]: 85%; Population Pyknosed Nuclei (%) [6]: 30%; Population Tubulin-Different-Phenotype (%) [6]: 70%; Total Cell Count [6]: 151; Population Apoptotic (%) [7]: 14%; Population Fragmented Nuclei (%) [7]: 5%; Population Healthy Nuclei (%) [7]: 87%; Population Hoechst High Intensity Objects (%) [7]: 2%; Population Membrane Permeable-Phenotype (%) [7]: 15%; Population Mitochondria Different-Phenotype (%) [7]: 14%; Population Mitotic Cells (%) [7]: 85%; Population Normal (%) [7]: 97%; Population Pyknosed Nuclei (%) [7]: 7%; Population Tubulin-Different-Phenotype (%) [7]: 23%; Total Cell Count [7]: 199; Population Apoptotic (%) [8]: 27%; Population Fragmented Nuclei (%) [8]: 10%; Population Healthy Nuclei (%) [8]: 81%; Population Hoechst High Intensity Objects (%) [8]: 9%; Population Membrane Permeable-Phenotype (%) [8]: 17%; Population Mitochondria Different-Phenotype (%) [8]: 20%; Population Mitotic Cells (%) [8]: 72%; Population Normal (%) [8]: 90%; Population Pyknosed Nuclei (%) [8]: 8%; Population Tubulin-Different-Phenotype (%) [8]: 11%; Total Cell Count [8]: 81

Q: How did the “Population Apoptotic (%)” value [9] turn out when `CCNc1cc(N[C@H]2CC[C@H](O)CC2)nc(Nc2ccc3c(ccn3Cc3ccccc3)c2)n1` was run?
A: 37%

Q: And the “Population Fragmented Nuclei (%)” value [9]?
A: 14%

Q: And the “Population Healthy Nuclei (%)” value [9]?
A: 59%

Q: And the “Population Hoechst High Intensity Objects (%)” value [9]?
A: 6%

Q: And the “Population Membrane Permeable-Phenotype (%)” value [9]?
A: 39%

Q: And the “Population Mitochondria Different-Phenotype (%)” value [9]?
A: 98%

Q: What about the “Population Mitotic Cells (%)” value [9] of the same compound?
A: 62%

Q: And the “Population Normal (%)” value [9]?
A: 93%

Q: And the “Population Pyknosed Nuclei (%)” value [9]?
A: 25%

Q: What about the “Population Tubulin-Different-Phenotype (%)” value [9] of the same compound?
A: 100%

Q: And the “Total Cell Count” value [9]?
A: 243

Q: And the “Population Apoptotic (%)” value [10]?
A: 62%

Q: And the “Population Fragmented Nuclei (%)” value [10]?
A: 20%

Q: And the “Population Healthy Nuclei (%)” value [10]?
A: 57%

Q: What about the “Population Hoechst High Intensity Objects (%)” value [10] of the same compound?
A: 7%

Q: What about the “Population Membrane Permeable-Phenotype (%)” value [10] of the same compound?
A: 69%

Q: What about the “Population Mitochondria Different-Phenotype (%)” value [10] of the same compound?
A: 100%

Q: And the “Population Mitotic Cells (%)” value [10]?
A: 37%

Q: And the “Population Normal (%)” value [10]?
A: 92%

Q: What about the “Population Pyknosed Nuclei (%)” value [10] of the same compound?
A: 22%

Q: And the “Total Cell Count” value [10]?
A: 117

Q: What about the “Population Apoptotic (%)” value [1] of the same compound?
A: 64%

Q: And the “Population Fragmented Nuclei (%)” value [1]?
A: 4%

Q: And the “Population Healthy Nuclei (%)” value [1]?
A: 81%

Q: What about the “Population Hoechst High Intensity Objects (%)” value [1] of the same compound?
A: 1%

Q: And the “Population Membrane Permeable-Phenotype (%)” value [1]?
A: 33%

Q: And the “Population Mitochondria Different-Phenotype (%)” value [1]?
A: 30%

Q: And the “Population Mitotic Cells (%)” value [1]?
A: 35%

Q: What about the “Population Normal (%)” value [1] of the same compound?
A: 98%

Q: And the “Population Pyknosed Nuclei (%)” value [1]?
A: 13%

Q: What about the “Population Tubulin-Different-Phenotype (%)” value [1] of the same compound?
A: 88%

Q: And the “Total Cell Count” value [1]?
A: 129

Q: And the “Population Apoptotic (%)” value [2]?
A: 42%

Q: What about the “Population Fragmented Nuclei (%)” value [2] of the same compound?
A: 11%

Q: What about the “Population Healthy Nuclei (%)” value [2] of the same compound?
A: 75%

Q: And the “Population Hoechst High Intensity Objects (%)” value [2]?
A: 11%

Q: What about the “Population Membrane Permeable-Phenotype (%)” value [2] of the same compound?
A: 18%

Q: And the “Population Mitochondria Different-Phenotype (%)” value [2]?
A: 55%

Q: And the “Population Mitotic Cells (%)” value [2]?
A: 57%

Q: What about the “Population Normal (%)” value [2] of the same compound?
A: 88%

Q: And the “Population Tubulin-Different-Phenotype (%)” value [2]?
A: 76%

Q: And the “Total Cell Count” value [2]?
A: 120

Q: And the “Population Apoptotic (%)” value [11]?
A: 65%

Q: What about the “Population Fragmented Nuclei (%)” value [11] of the same compound?
A: 14%

Q: What about the “Population Healthy Nuclei (%)” value [11] of the same compound?
A: 46%

Q: And the “Population Hoechst High Intensity Objects (%)” value [11]?
A: 4%

Q: What about the “Population Membrane Permeable-Phenotype (%)” value [11] of the same compound?
A: 83%

Q: And the “Population Mitotic Cells (%)” value [11]?
A: 34%

Q: What about the “Population Normal (%)” value [11] of the same compound?
A: 95%

Q: And the “Population Pyknosed Nuclei (%)” value [11]?
A: 39%

Q: What about the “Population Tubulin-Different-Phenotype (%)” value [11] of the same compound?
A: 99%

Q: And the “Total Cell Count” value [11]?
A: 273

Q: And the “Population Apoptotic (%)” value [12]?
A: 71%

Q: And the “Population Fragmented Nuclei (%)” value [12]?
A: 23%

Q: What about the “Population Healthy Nuclei (%)” value [12] of the same compound?
A: 47%

Q: And the “Population Hoechst High Intensity Objects (%)” value [12]?
A: 10%

Q: What about the “Population Membrane Permeable-Phenotype (%)” value [12] of the same compound?
A: 92%

Q: What about the “Population Mitochondria Different-Phenotype (%)” value [12] of the same compound?
A: 100%

Q: What about the “Population Mitotic Cells (%)” value [12] of the same compound?
A: 28%

Q: What about the “Population Normal (%)” value [12] of the same compound?
A: 89%

Q: And the “Population Pyknosed Nuclei (%)” value [12]?
A: 29%

Q: What about the “Population Tubulin-Different-Phenotype (%)” value [12] of the same compound?
A: 100%

Q: What about the “Total Cell Count” value [12] of the same compound?
A: 121

Q: What about the “Population Apoptotic (%)” value [5] of the same compound?
A: 33%

Q: What about the “Population Fragmented Nuclei (%)” value [5] of the same compound?
A: 9%

Q: And the “Population Healthy Nuclei (%)” value [5]?
A: 77%

Q: What about the “Population Hoechst High Intensity Objects (%)” value [5] of the same compound?
A: 2%

Q: And the “Population Membrane Permeable-Phenotype (%)” value [5]?
A: 22%

Q: And the “Population Mitochondria Different-Phenotype (%)” value [5]?
A: 42%

Q: And the “Population Mitotic Cells (%)” value [5]?
A: 66%

Q: What about the “Population Normal (%)” value [5] of the same compound?
A: 97%

Q: And the “Population Pyknosed Nuclei (%)” value [5]?
A: 12%

Q: And the “Population Tubulin-Different-Phenotype (%)” value [5]?
A: 69%

Q: And the “Total Cell Count” value [5]?
A: 167

Q: And the “Population Apoptotic (%)” value [6]?
A: 70%

Q: What about the “Population Fragmented Nuclei (%)” value [6] of the same compound?
A: 14%

Q: And the “Population Healthy Nuclei (%)” value [6]?
A: 71%

Q: And the “Population Hoechst High Intensity Objects (%)” value [6]?
A: 9%

Q: What about the “Population Membrane Permeable-Phenotype (%)” value [6] of the same compound?
A: 23%

Q: And the “Population Mitochondria Different-Phenotype (%)” value [6]?
A: 53%

Q: And the “Population Mitotic Cells (%)” value [6]?
A: 29%

Q: What about the “Population Normal (%)” value [6] of the same compound?
A: 90%

Q: And the “Population Pyknosed Nuclei (%)” value [6]?
A: 14%

Q: And the “Population Tubulin-Different-Phenotype (%)” value [6]?
A: 65%

Q: And the “Total Cell Count” value [6]?
A: 132

Reference: ChEMBL document CHEMBL4689842, “EUbOPEN Chemogenomics Library wave 1” (2021)
